High-throughput results as filed in PubChem BioAssay.
Compounds with a hit are over-represented: about 2% of the library has one in this group of screens.
PKD1 kinase inh: inhibitors of human PKD1 kinase | hit rate 0.056% among 200,000 | PKD1 kinase fluorescence polarization assay | AID 797 | inhibition, % (test concentration not listed) | Q15139
MEX-5 binding: C. elegans MEX-5 TCR-2 RNA binding activity; hit rate 0.38% among 300,000; AID 1832; MEX-5/FITC-TCR2 RNA binding, fluorescence polarization; active compounds read low; activity score (negative = inhibition of binding), % at 10 µM; Q9XUB2;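 active = inhibition past about -25% in most replicates, and total fluorescence under double the plate's negative control median, limit read from the data; inconclusive = replicates evenly split on the limit, or fluorescence at least double controls; inactive = too little inhibition in most replicates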;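 note: 0% = DMSO and -100% = 5 µM competing unlabeled TCR2 RNA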
Target sequence (Q9XUB2 whole entry, looked up): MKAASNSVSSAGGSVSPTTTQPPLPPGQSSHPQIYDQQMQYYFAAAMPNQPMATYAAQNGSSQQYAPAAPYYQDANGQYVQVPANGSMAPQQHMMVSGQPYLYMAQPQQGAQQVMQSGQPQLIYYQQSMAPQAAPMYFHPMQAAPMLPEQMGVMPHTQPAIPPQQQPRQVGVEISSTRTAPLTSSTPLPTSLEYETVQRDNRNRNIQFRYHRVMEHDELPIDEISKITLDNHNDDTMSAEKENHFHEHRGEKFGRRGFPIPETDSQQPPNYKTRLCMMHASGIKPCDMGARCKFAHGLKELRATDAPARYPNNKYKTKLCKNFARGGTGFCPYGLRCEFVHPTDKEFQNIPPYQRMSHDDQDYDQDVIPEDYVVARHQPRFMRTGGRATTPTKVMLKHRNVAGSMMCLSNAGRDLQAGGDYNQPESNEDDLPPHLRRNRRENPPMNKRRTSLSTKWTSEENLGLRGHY
Runt-SMMHC FRET: inhibitors of human RUNX1 Runt domain binding to CBFb-SMMHC. Cerulean-Runt/Venus-CBFb-SMMHC FRET ratio 530/480, 1 h. AID 1434. hit rate 0.74% among 220,000. inhibition, % at 20 µM. Q01196+Q13951;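 active = mean inhibition across duplicate retests at 20 µM reaching about 50%, limit read from the data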;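 note: 0% = DMSO wells and 100% = wells with excess untagged CBFb-SMMHC; inhibitors lower the FRET ratio by blocking Runt binding to CBFb-SMMHC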
Runt-CBFb FRET: blocks binding of human RUNX1 Runt domain to CBFb. inhibition, % at 20 µM. Q01196+Q13951. Cerulean-Runt/Venus-CBFb FRET ratio 530/480, 1 h. hit rate 0.46% among 220,000;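 active = inhibition over about 50% at 20 µM in the single-dose screen, limit read from the data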;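 note: 0% = DMSO wells and 100% = excess unlabeled CBFb competitor control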
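Buffer or medium: Tris pH 7.5 buffer with BSA. Assay system: Cerulean-labeled Runt domain protein. Amount: each fluorescent fusion protein 100 nM. Read-out basis: loss of energy transfer signal. Incubation: 1 h compound exposure, room temperature. Probe or stimulus: Venus-CBFb binding partner, 100 nM. Detection: FRET, excitation 422 nm, emission at 530 and 480 nm.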
RanGTP-Impb inh: disruptors of Ran-importin-beta complex formation – biochemical, FRET, CFP-Ran, YFP-importin-beta, homogeneous, primary screen | cell-free CFP-Ran/YFP-importin-beta FRET ratio | inhibition, % (test concentration not listed) | hit rate 1.1% among 300,000 | AID 2216;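 active = more than half of the replicate wells show a fall in the fluorescence ratio signal beyond about 16%, limit read from the data, passing the limit was not always enough; inconclusive = exactly half of the replicate wells pass the set limit; inactive = fewer than half of replicates pass the limit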;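 note: 0% = DMSO wells and 100% = Ran loaded with GDP instead of GTP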
EBV gp42 block: EBV gp42 inhibition. hit rate 0.42% among 220,000. inhibition, % (tested at 21.74 µM). Fluorescence polarization binding assay, mP read-out. Q1HVG2. AID 1085
Starred values were filed as active, the others as inactive; ? = inconclusive; · = no result given. Cut-off read from the data, not from the text of the source, unless noted: active = inhibition above about 50%; inactive = the rest.

SMILES | PKD1 kinase inh | MEX-5 binding | Runt-SMMHC FRET | Runt-CBFb FRET | RanGTP-Impb inh | EBV gp42 block
c1ccc(NC2=Nc3cccc4cccc2c34)cc1 | -3 | -3 | -11 | -8 | -9 | -5
COc1ccccc1-n1c(-c2ccccc2)c[nH]c1=S | -12 | 1 | 54* | 21 | ? | -13
CCN(CC)CCN1C(=O)C(O)=C(C(=O)c2ccc(C)o2)C1c1ccccn1 (stereo not drawn) | 14 | -2 | · | · | 29* | ·
COc1ccc(Cn2c(O)c(C=Nc3ccccc3)c3ccccc3c2=O)cc1 | 4 | 2 | -20 | -7 | -6 | -38
CCCn1c(=N)c(S(=O)(=O)c2ccc(F)cc2)cc2c(=O)n3cccc(C)c3nc21 | · | -2 | · | · | 144* | ·
Cc1cc(C)nc(SCc2ccc(C(=O)NNC(=O)Nc3cccc(Cl)c3)cc2)n1 | -3 | 1 | 3 | -1 | 4 | 17
CCOC(=O)c1cc(-c2csc(N/N=C/c3ccccc3Cl)n2)on1 | · | · | 16 | 7 | 42* | -2
NC(=S)N/N=C/c1cccc(O)c1O | -5 | -38* | -9 | 2 | 2 | 5
O=c1c(/C=N/Nc2ccccc2)c(Sc2nnnn2-c2ccccc2)nc2ccccn12 | 10 | · | -76 | -26 | · | 152*
COCC(=O)/C=C1\Sc2ccccc2N1C | -2 | -4 | -3 | 11 | 3 | -8
CCOC(=O)c1nc(-c2ccc(OC)c(OC)c2)no1 | 0 | 3 | -2 | 2 | 5 | -4
CC(C)Nc1nc2ccccc2c(=O)[nH]1 | 9 | -1 | -3 | 2 | -5 | 1
COc1cccc(CC(=S)N2CCOCC2)c1 | 0 | 0 | 100 | -1 | 2 | -5
O=C(C1CCCCCC1)N1CC[C@@H](N2CCC(O)CC2)[C@H](O)C1 | · | -4 | · | · | 27* | ·
O=C(CSc1ccc2nnc(-c3cccnc3)n2n1)c1ccccc1 | 112* | 0 | 1 | 0 | -1 | -8
CCCNC(=O)Cn1c(=O)/c(=C\c2ccc(-c3ccc([N+](=O)[O-])cc3)o2)s/c1=C\C(=O)C(C)(C)C | 32 | -1 | -73 | -32 | -91 | -138
Nc1c(C(=O)N/N=C/c2cccnc2)oc2nc(-c3ccco3)cc(-c3ccco3)c12 | · | -6 | -57 | -16 | -2 | 19
CC(=O)Oc1c(/C=C(\C#N)C(N)=O)[nH]c2ccccc12 | -6 | -1 | 20 | 34 | 16* | 1
C=CCN(CC=C)c1nc2ccccc2nc1C(C#N)C(=O)OCCOC (stereo not drawn) | 5 | -2 | 61* | 18 | 20* | 8
C=CCn1c(=N)c(C(=O)OCC)cc2c(=O)n3cc(C)ccc3nc21 | · | · | 38 | 12 | · | ·
CCc1ccc(C(=O)NNC(=O)OC)cc1 | 1 | 0 | 1 | 69* | 6 | -8
Cc1cc(C)nc(N(C#N)Cc2ccc(Cl)cc2)n1 | -7 | 0 | 1 | 1 | -1 | -12
CC(=O)c1c(N2CCCCC2)nc(=S)n(Cc2ccccc2)c1C | -13 | -1 | -6 | -5 | 4 | -1
CC(=O)c1nnn(-c2cccc(C#N)c2)c1C | · | 3 | -7 | 3 | 0 | -17
c1ccc(C(c2c[nH]c3ccccc23)c2c[nH]c3ccccc23)nc1 | -2 | -1 | 3 | 0 | 52* | -1
OCCN(CCO)c1nc(N2CCCCC2)c2nc(N(CCO)CCO)nc(N3CCCCC3)c2n1 | -3 | · | 67 | -55 | · | 135*
COc1cc(C(=O)NCCCNc2nc3cc(C)c(C)cc3cc2C#N)cc(OC)c1OC | 2 | 0 | 18 | · | 50* | -20
CC1CN(Cc2cc(=O)oc3cc(O)c(Cl)cc23)CC(C)O1 (stereo not drawn) | · | 0 | · | · | 61* | ·
CCOC(=O)c1c(C)n(C)c2ccc(OC)c([N+](=O)[O-])c12 | -3 | -2 | 1 | 1 | 4 | -17
